Measurements reported in ChEMBL document CHEMBL3616442, “Unconventional Knoevenagel-type indoles: Synthesis and cell-based studies for the identification of pro-apoptotic agents” (Eur J Med Chem, 2015).

What was measured:
MT4 = experiment: Antiproliferative activity against human MT4 cells after 96 hrs by MTT assay; format: functional, cell-based; settings: MT4, 96 h
Method in brief: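 Exponentially growing MT-4 cells (CD4+ human T-cells carrying integrated HTLV-1 genome), seeded at 1×10^5 cells/mL in RPMI-1640 with 10% FCS and antibiotics. Serial dilutions of compound (DMSO stock 100 mM, diluted in medium), 37 °C, 5% CO₂, 96 h. Viability read by MTT. 50% inhibition versus untreated controls by linear regression. Mean ± SD of three independent determinations.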

CCRF-CEM = experiment: Growth inhibition of human CCRF-CEM cells after 48 hrs by sulforhodamine B assay; format: functional
Method in brief: (§1)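 NCI 60-cell-line screen. Compounds tested at five 10-fold dilutions from 10^-4 to 10^-8 M. Cells exposed for the last 48 h of a 72 h incubation, growth estimated by sulforhodamine B protein assay. GI50 is the concentration giving 50% growth inhibition. Values beyond the tested range are expressed as greater or lesser than the extreme concentration.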

HL-60(TB) = experiment: Growth inhibition of human HL-60(TB) cells after 48 hrs by sulforhodamine B assay; format: functional; settings: HL-60, 48 h
Method in brief: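 NCI 60-cell-line screen, HL-60(TB) included. Compound given at five 10-fold dilutions from 10^-4 to 10^-8 M. Cells exposed for the last 48 h of a 72 h incubation. Growth or viability estimated by sulforhodamine B protein assay. GI50 is the concentration giving 50% growth inhibition. Values outside the tested range are reported as greater or less than the highest or lowest concentration.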

K562 = experiment: Growth inhibition of human K562 cells after 48 hrs by sulforhodamine B assay; format: functional; settings: K562, 48 h; method in brief: as §1
SR = experiment: Growth inhibition of human SR cells after 48 hrs by sulforhodamine B assay; format: functional
A549 = experiment: Growth inhibition of human A549 cells after 48 hrs by sulforhodamine B assay; format: functional; settings: A549, 48 h; method in brief: as §1
[1] = Growth inhibition of human EKVX cells after 48 hrs by sulforhodamine B assay; format: functional; method in brief: as §1
HOP-62 = experiment: Growth inhibition of human HOP62 cells after 48 hrs by sulforhodamine B assay; format: functional; settings: HOP-62, 48 h; method in brief: as §1
[2] = Growth inhibition of human HOP92 cells after 48 hrs by sulforhodamine B assay; format: functional; settings: HOP-92, 48 h; method in brief: as §1
NCI-H226 = experiment: Growth inhibition of human NCI-H226 cells after 48 hrs by sulforhodamine B assay; format: functional; settings: NCI-H226, 48 h; method in brief: as §1
NCI-H322M = experiment: Growth inhibition of human NCI-H322M cells after 48 hrs by sulforhodamine B assay; format: functional; method in brief: as §1
NCI-H460 = experiment: Growth inhibition of human NCI-H460 cells after 48 hrs by sulforhodamine B assay; format: functional; settings: NCI-H460, 48 h; method in brief: as §1
NCI-H522 = experiment: Growth inhibition of human NCI-H522 cells after 48 hrs by sulforhodamine B assay; format: functional; settings: NCI-H522, 48 h; method in brief: as §1
HCT-116 = experiment: Growth inhibition of human HCT116 cells after 48 hrs by sulforhodamine B assay; format: functional; settings: HCT-116, 48 h; method in brief: as §1
HCT-15 = experiment: Growth inhibition of human HCT15 cells after 48 hrs by sulforhodamine B assay; format: functional; settings: HCT-15, 48 h; method in brief: as §1
HT-29 = experiment: Growth inhibition of human HT-29 cells after 48 hrs by sulforhodamine B assay; format: functional; settings: HT-29, 48 h; method in brief: as §1
KM12 = experiment: Growth inhibition of human KM12 cells after 48 hrs by sulforhodamine B assay; format: functional; settings: KM12, 48 h; method in brief: as §1
SW-620 = experiment: Growth inhibition of human SW620 cells after 48 hrs by sulforhodamine B assay; format: functional; settings: SW-620, 48 h
SF-268 = experiment: Growth inhibition of human SF268 cells after 48 hrs by sulforhodamine B assay; format: functional; settings: SF-268, 48 h
[3] = Growth inhibition of human SF295 cells after 48 hrs by sulforhodamine B assay; format: functional; settings: SF-295, 48 h
[4] = Growth inhibition of human SF539 cells after 48 hrs by sulforhodamine B assay; format: functional; settings: SF-539, 48 h
SNB-19 = experiment: Growth inhibition of human SNB19 cells after 48 hrs by sulforhodamine B assay; format: functional; settings: SNB-19, 48 h
SNB-75 = experiment: Growth inhibition of human SNB75 cells after 48 hrs by sulforhodamine B assay; format: functional; settings: SNB-75, 48 h
U-251 = experiment: Growth inhibition of human U251 cells after 48 hrs by sulforhodamine B assay; format: functional; settings: U-251, 48 h
[5] = Growth inhibition of human LOXIMVI cells after 48 hrs by sulforhodamine B assay; format: functional; settings: LOX IMVI; method in brief: as §1
M14 = experiment: Growth inhibition of human M14 cells after 48 hrs by sulforhodamine B assay; format: functional; settings: M14, 48 h; method in brief: as §1
MDA-MB-435 = experiment: Growth inhibition of human MDA-MB-435 cells after 48 hrs by sulforhodamine B assay; format: functional; settings: MDA-MB-435, 48 h; method in brief: as §1
SK-MEL-28 = experiment: Growth inhibition of human SK-MEL-28 cells after 48 hrs by sulforhodamine B assay; format: functional; settings: SK-MEL-28, 48 h
SK-MEL-5 = experiment: Growth inhibition of human SK-MEL-5 cells after 48 hrs by sulforhodamine B assay; format: functional; settings: SK-MEL-5, 48 h
UACC-257 = experiment: Growth inhibition of human UACC257 cells after 48 hrs by sulforhodamine B assay; format: functional; settings: UACC-257, 48 h
IGROV-1 = experiment: Growth inhibition of human IGROV1 cells after 48 hrs by sulforhodamine B assay; format: functional; settings: IGROV-1, 48 h; method in brief: as §1
OVCAR-3 = experiment: Growth inhibition of human OVCAR3 cells after 48 hrs by sulforhodamine B assay; format: functional; settings: OVCAR-3, 48 h; method in brief: as §1
OVCAR-4 = experiment: Growth inhibition of human OVCAR4 cells after 48 hrs by sulforhodamine B assay; format: functional; settings: OVCAR-4, 48 h; method in brief: as §1
OVCAR-5 = experiment: Growth inhibition of human OVCAR5 cells after 48 hrs by sulforhodamine B assay; format: functional; settings: OVCAR-5, 48 h
OVCAR-8 = experiment: Growth inhibition of human OVCAR8 cells after 48 hrs by sulforhodamine B assay; format: functional; settings: OVCAR-8, 48 h
[6] = Growth inhibition of human NCI-ADR-RES cells after 48 hrs by sulforhodamine B assay; format: functional; method in brief: as §1
786-0 = experiment: Growth inhibition of human 786-0 cells after 48 hrs by sulforhodamine B assay; format: functional; settings: 786-0, 48 h; method in brief: as §1
A498 = experiment: Growth inhibition of human A498 cells after 48 hrs by sulforhodamine B assay; format: functional; settings: A498, 48 h; method in brief: as §1
[7] = Growth inhibition of human RXF393 cells after 48 hrs by sulforhodamine B assay; format: functional; settings: RXF 393, 48 h
[8] = Growth inhibition of human Hs 578T cells after 48 hrs by sulforhodamine B assay; format: functional; method in brief: as §1
[9] = Growth inhibition of human BT549 cells after 48 hrs by sulforhodamine B assay; format: functional; settings: BT-549, 48 h; method in brief: as §1
T47D = experiment: Growth inhibition of human T47D cells after 48 hrs by sulforhodamine B assay; format: functional
MDA-MB-468 = experiment: Growth inhibition of human MDA-MB-468 cells after 48 hrs by sulforhodamine B assay; format: functional; settings: MDA-MB-468, 48 h; method in brief: as §1

COc1ccc(-c2[nH]c3ccccc3c2/C=C(\C#N)S(=O)(=O)c2ccccc2)cc1
EC50 (MT4): 200 nM
GI50 (CCRF-CEM): 1300 nM
GI50 (HL-60(TB)): 294 nM
GI50 (K562): 535 nM
GI50 (SR): 350 nM
GI50 (A549): 803 nM
GI50 [1]: 1300 nM
GI50 (HOP-62): 1000 nM
GI50 [2]: 2300 nM
GI50 (NCI-H226): 2800 nM
GI50 (NCI-H322M): 1500 nM
GI50 (NCI-H460): 404 nM
GI50 (NCI-H522): 3000 nM
GI50 (HCT-116): 399 nM
GI50 (HCT-15): 554 nM
GI50 (HT-29): 314 nM
GI50 (KM12): 374 nM
GI50 (SW-620): 506 nM
GI50 (SF-268): 1100 nM
GI50 [3]: 500 nM
GI50 [4]: 299 nM
GI50 (SNB-19): 863 nM
GI50 (SNB-75): 379 nM
GI50 (U-251): 473 nM
GI50 [5]: 1300 nM
GI50 (M14): 383 nM
GI50 (MDA-MB-435): 203 nM
GI50 (SK-MEL-28): 1800 nM
GI50 (SK-MEL-5): 344 nM
GI50 (UACC-257): 10700 nM
GI50 (IGROV-1): 19300 nM
GI50 (OVCAR-3): 244 nM
GI50 (OVCAR-4): 578 nM
GI50 (OVCAR-5): 1900 nM
GI50 (OVCAR-8): 1300 nM
GI50 [6]: 428 nM
GI50 (786-0): 1200 nM
GI50 (A498): 1100 nM
GI50 [7]: 1000 nM
GI50 [8]: 682 nM
GI50 [9]: 1600 nM
GI50 (T47D): 533 nM
GI50 (MDA-MB-468): < 10 nM
